Key:
[1] = Binding affinity to HCV 29-mer 2A RNA by MS based binding assay; design: species or system Hepacivirus hominis
[2] = Cytotoxicity against Huh7 cells by MTT assay; type: cell-based, Huh-7; details: human
How it was run: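 Huh-7 cells; viability read by MTT; 50% cytotoxic concentration (CC50) reported.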

[3] = test system: Hepatitis C virus; test: Reduction of HCV RNA levels by HCV replicon assay; type: functional, organism-based, Hepacivirus hominis
How it was run: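 HCV replicon cells treated with compound; intracellular HCV RNA levels quantified by RT-PCR.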

[4] = Binding affinity to HCV 40-mer RNA by MS based binding assay; design: species or system Hepacivirus hominis

| Structure (SMILES) | Kd [1] [µM] | CC50 [2] [µM] | EC50 [3] [µM] | Kd [4] [µM] |
| --- | --- | --- | --- | --- |
| CC(C)CCOc1ccc2nc(N)n(CCCN(C)C)c2c1 | 48 | – | – | – |
| CN(C)CCCn1c(N)nc2ccc3c(c21)CC(CN(C)C)CO3 (stereo not given) | – | > 100 | 3.9 | 0.86 |
| CN(C)CC1COc2ccc3nc4n(c3c2C1)CC(CN(C)C)CN4 (stereo not given) | – | > 100 | 5.4 | 0.72 |
| Nc1nc2ccccc2n1CCCN1CCCC1 | 125 | – | – | – |
| COc1ccc2c(c1)nc(N)n2CCCN(C)C | > 200 | – | – | – |
| COc1ccc2nc(N)n(CCCN(C)C)c2c1 | 40 | – | – | – |
| CN(C)CCCOc1ccc2nc3n(c2c1)CC(CN(C)C)CN3 (stereo not given) | – | > 100 | 29 | 3.5 |
| CN(C)CCCOc1ccc2nc(N)n(CCCN(C)C)c2c1 | 10 | > 100 | 37 | 17 |
| CN(C)CCCn1c(N)nc2ccc(OCCN(C)C)cc21 | 8 | – | – | – |
| CN(C)CCCOc1ccc2c(c1)nc(N)n2CCCN(C)C | > 100 | – | – | – |
| CCN(CC)CCCn1c(N)nc2ccccc21 | 130 | – | – | – |
| CCCCN(CCCC)CCCn1c(N)nc2ccccc21 | > 200 | – | – | – |
| CN(C)CCCOc1ccc2nc(N)[nH]c2c1 | > 100 | – | – | – |
| CN(C)CCCOc1ccc2ncn(CCCN(C)C)c2c1 | > 100 | – | – | – |
| Nc1nc2ccccc2n1CCCN1CCOCC1 | > 200 | – | – | – |
| CN(C)CCCCOc1ccc2nc(N)n(CCCN(C)C)c2c1 | 7 | – | – | – |
| COc1cccc2nc(N)n(CCCN(C)C)c12 | 50 | – | – | – |
| CN(C)CCCn1c(N)nc2ccc(OCc3ccccc3)cc21 | 99 | – | – | – |
| CN(C)CCCn1c(N)nc2ccc3c(c21)CC(CN(C)C)O3 (stereo not given) | – | > 100 | 1.5 | 1.7 |
| COc1cccc2c1nc(N)n2CCCN(C)C | > 200 | – | – | – |
| CN(C)CCCn1c(N)nc2ccccc21 | 100 | > 100 | – | > 100 |
| CCCn1c(N)nc2ccccc21 | > 200 | – | – | – |

— ChEMBL document CHEMBL1139463, “SAR by MS: discovery of a new class of RNA-binding small molecules for the hepatitis C virus: internal ribosome entry site IIA subdomain” (J Med Chem, 2005)
